Results taken from ChEMBL document CHEMBL2034819, “β-Lapachone analogs with enhanced antiproliferative activity” (Eur J Med Chem, 2012).
Calls of active or inactive are those of the source. The rule behind the calls is not given here.

Legend:
SW1573 [1] = assay: Cell cycle arrest in human SW1573 cells assessed as accumulation at S phase after 24 hrs by flow cytometric analysis; type: functional, cell-based
Outline: (§1)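 Cells seeded at 2.5–5 × 10^5 per well and treated after 24 h at two concentrations per agent for a further 24 h. Harvested, then fixed in ice-cold 70% EtOH overnight. Treated with DNase-free RNase at 37 °C for 30 min and stained with PI. DNA content read by flow cytometry on 20 000 cells/sample. G0/G1, S and G2/M fractions gated.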

WiDr [2] = assay: Growth inhibition of human WiDr cells by SRB assay; type: functional
Outline: (§2)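 Cells kept in RPMI 1640 with 5% heat-inactivated FCS and 2 mM L-glutamine. Plated at 10 000 (HBL-100, SW1573), 15 000 (HeLa) or 20 000 (WiDr) cells/well. Drug added on day 1, in triplicate, over 1–100 µM with 0.25% DMSO final. Exposure 48 h. Cells TCA-fixed 60 min at 4 °C, then SRB-stained, OD 492 nm, background-corrected. GI50 reported.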

HeLa [3] = assay: Cell cycle arrest in human HeLa cells assessed as accumulation at S phase after 24 hrs by flow cytometric analysis; type: functional, cell-based; outline: as §1
HBL-100 [4] = assay: Growth inhibition of human HBL100 cells by SRB assay; type: functional; outline: as §2
HBL-100 [5] = assay: Cell cycle arrest in human HBL100 cells assessed as accumulation at G2/M phase after 24 hrs by flow cytometric analysis; type: functional, cell-based; outline: as §1
[6] = target: DNA topoisomerase 2-alpha (Homo sapiens) (UniProt P11388); assay: Inhibition of human topoisomerase 2alpha-mediated kDNA decatenation
DNA topoisomerase 2-alpha (Homo sapiens), sequence (P11388 whole entry): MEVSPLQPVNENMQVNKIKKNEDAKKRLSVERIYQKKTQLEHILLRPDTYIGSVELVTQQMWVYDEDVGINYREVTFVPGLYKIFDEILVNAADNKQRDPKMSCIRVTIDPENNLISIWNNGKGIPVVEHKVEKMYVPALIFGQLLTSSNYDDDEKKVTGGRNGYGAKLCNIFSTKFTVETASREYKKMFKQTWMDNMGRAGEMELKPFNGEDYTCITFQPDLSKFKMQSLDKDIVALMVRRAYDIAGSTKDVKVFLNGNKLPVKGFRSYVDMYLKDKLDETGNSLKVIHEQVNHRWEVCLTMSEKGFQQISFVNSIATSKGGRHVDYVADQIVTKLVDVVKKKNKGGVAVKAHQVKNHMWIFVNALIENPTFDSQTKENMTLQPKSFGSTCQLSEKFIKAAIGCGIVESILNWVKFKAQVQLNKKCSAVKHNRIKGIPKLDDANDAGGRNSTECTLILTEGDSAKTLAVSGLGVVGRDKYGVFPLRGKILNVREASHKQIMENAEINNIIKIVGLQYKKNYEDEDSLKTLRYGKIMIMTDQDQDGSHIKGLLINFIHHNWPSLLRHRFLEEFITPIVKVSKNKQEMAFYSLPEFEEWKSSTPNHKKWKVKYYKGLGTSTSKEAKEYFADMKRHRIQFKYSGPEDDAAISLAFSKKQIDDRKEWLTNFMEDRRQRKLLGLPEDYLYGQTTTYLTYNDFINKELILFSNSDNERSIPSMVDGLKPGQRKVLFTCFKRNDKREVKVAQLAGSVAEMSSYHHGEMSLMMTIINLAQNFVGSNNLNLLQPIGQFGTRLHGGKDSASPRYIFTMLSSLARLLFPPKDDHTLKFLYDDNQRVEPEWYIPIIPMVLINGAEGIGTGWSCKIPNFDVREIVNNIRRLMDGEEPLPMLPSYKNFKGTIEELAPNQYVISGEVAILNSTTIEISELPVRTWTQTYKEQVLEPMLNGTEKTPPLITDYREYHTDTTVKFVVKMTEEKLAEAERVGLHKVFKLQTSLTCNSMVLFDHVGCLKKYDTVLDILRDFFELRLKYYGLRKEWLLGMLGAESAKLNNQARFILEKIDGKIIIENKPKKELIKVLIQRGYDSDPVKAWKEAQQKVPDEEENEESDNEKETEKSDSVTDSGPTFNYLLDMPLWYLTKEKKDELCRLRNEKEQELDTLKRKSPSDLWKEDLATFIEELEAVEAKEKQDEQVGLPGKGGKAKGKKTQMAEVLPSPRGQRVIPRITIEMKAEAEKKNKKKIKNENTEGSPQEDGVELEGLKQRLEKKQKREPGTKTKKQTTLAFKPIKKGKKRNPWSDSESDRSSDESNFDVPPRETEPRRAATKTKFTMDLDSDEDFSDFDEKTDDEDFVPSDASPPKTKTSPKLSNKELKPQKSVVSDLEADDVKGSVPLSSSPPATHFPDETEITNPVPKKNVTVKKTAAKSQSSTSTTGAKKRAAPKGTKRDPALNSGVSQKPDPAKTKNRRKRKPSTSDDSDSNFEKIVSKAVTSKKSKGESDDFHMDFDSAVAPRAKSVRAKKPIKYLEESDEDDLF

HBL-100 [7] = assay: Cell cycle arrest in human HBL100 cells assessed as accumulation at S phase after 24 hrs by flow cytometric analysis; type: functional, cell-based; outline: as §1
SW1573 [8] = assay: Cell cycle arrest in human SW1573 cells assessed as accumulation at G2/M phase after 24 hrs by flow cytometric analysis; type: functional, cell-based; outline: as §1
HeLa [9] = assay: Growth inhibition of human HeLa cells by SRB assay; type: functional; outline: as §2
WiDr [10] = assay: Cell cycle arrest in human WiDr cells assessed as accumulation at S phase after 24 hrs by flow cytometric analysis; type: functional, cell-based; outline: as §1
SW1573 [11] = assay: Growth inhibition of human SW1573 cells by SRB assay; type: functional; outline: as §2
HeLa [12] = assay: Cell cycle arrest in human HeLa cells assessed as accumulation at G2/M phase after 24 hrs by flow cytometric analysis; type: functional, cell-based; outline: as §1
WiDr [13] = assay: Cell cycle arrest in human WiDr cells assessed as accumulation at G2/M phase after 24 hrs by flow cytometric analysis; type: functional, cell-based; outline: as §1
HeLa [14] = assay: Decrease in cyclin E expression in human HeLa cells at 3 uM after 24 hrs by immunoblot analysis; type: functional, cell-based
Outline: (§3)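 HeLa cells exposed to 3 µM for several time intervals. Lysed in Tris pH 8.0/NP-40 buffer with protease and phosphatase inhibitors, and debris pelleted. Proteins resolved by SDS-PAGE and blotted to PVDF. Probed for PARP-1, procaspase 3, cyclin A, cyclin E, MRE11, p-Chk2 and γ-H2AX, with α-tubulin as loading control. HRP secondaries with luminol/p-iodophenol detection.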

HeLa [15] = assay: Induction of apoptosis in human HeLa cells assessed as PARP cleavage at 3 uM after 24 hrs by immunoblot analysis; type: functional, cell-based; outline: as §3
HeLa [16] = assay: Induction of DNA damage in human HeLa cells assessed as increase in chk2 phosphorylation at 3 uM after 24 hrs by immunoblot analysis; type: functional, cell-based; outline: as §3
HeLa [17] = assay: Induction of intracellular reactive oxygen species production in human HeLa cells at 3 uM after 3 hrs DCFH-DA staining-based flow cytometric analysis relative to control; type: functional
Outline: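 HeLa cells seeded at 3 × 10^5 per well and treated 24 h later at 3 µM for 3 h. Co-incubated with 5 µM DCFH-DA for 1 h at 37 °C. DCF fluorescence read by flow cytometry on 10 000 cells/sample and compared with untreated cells. H2O2 (500 µM) served as positive control.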

[18] = Cytotoxicity against mouse erythrocytes assessed as lytic effect; type: cell-based; settings: erythrocyte
HeLa [19] = assay: Increase in MRE11A expression in human HeLa cells at 3 uM after 24 hrs by immunoblot analysis; type: functional, cell-based; outline: as §3
HeLa [20] = assay: Induction of DNA damage in human HeLa cells assessed as increase in gamma-H2AX phosphorylation at 3 uM after 24 hrs by immunoblot analysis; type: functional, cell-based; outline: as §3
HeLa [21] = assay: Increase in cyclin A expression in human HeLa cells at 3 uM after 24 hrs by immunoblot analysis; type: functional, cell-based; outline: as §3
HeLa [22] = assay: Induction of apoptosis in human HeLa cells assessed as caspase 3 cleavage at 3 uM after 24 hrs by immunoblot analysis; type: functional, cell-based; outline: as §3

| SMILES | GI50 (HeLa [9]) [nM] | GI50 (SW1573 [11]) [nM] | GI50 (WiDr [2]) [nM] | GI50 (HBL-100 [4]) [nM] | also measured |
| --- | --- | --- | --- | --- | --- |
| CC1(C)CCC2=C(O1)c1c(O)cccc1C(=O)C2=O | 1100 | 360 | 1900 | 620 | Activity (SW1573 [1]): Dose-dependent effect; Activity (HeLa [3]): Dose-dependent effect; Activity (HBL-100 [5]): Dose-dependent effect; inhibition [6]: inactive; Activity (HBL-100 [7]): Dose-dependent effect; Activity (SW1573 [8]): Dose-dependent effect; Activity (WiDr [10]): Dose-dependent effect; Activity (HeLa [12]): Dose-dependent effect; Activity (WiDr [13]): Dose-dependent effect |
| COc1cccc2c1C1=C(CCC(C)(C)O1)C(=O)C2=O | 1800 | 460 | 2100 | 690 |  |
| COc1cccc2c1C(=O)C(=O)C1=C2OC(C)(C)CC1 | 5100 | 1400 | 86000 | 2700 |  |
| COc1ccc2c(c1)C(=O)C(=O)C1=C2OC(C)(C)CC1 | 1700 | 450 | 27000 | 410 |  |
| CC1(C)CCC2=C(O1)c1ccc(O)cc1C(=O)C2=O | 2500 | 2300 | 21000 | 2300 |  |
| COc1ccc2c(c1)C(=O)C1=C(CCC(C)(C)O1)C2=O | 40000 | 27000 | 82000 | 28000 |  |
| COc1ccc2c(c1)C(=O)C(O)=C(CC=C(C)C)C2=O | 18000 | 17000 | 68000 | 19000 |  |
| COc1cccc2c1C(=O)C(CC=C(C)C)=C(O)C2=O | 30000 | 26000 | > 100000 | 22000 |  |

Continued, in another order:

| GI50 (HeLa [9]) [nM] | GI50 (SW1573 [11]) [nM] | SMILES | GI50 (WiDr [2]) [nM] | GI50 (HBL-100 [4]) [nM] | also measured |
| --- | --- | --- | --- | --- | --- |
| 1600 | 230 | CC1(C)CCC2=C(O1)c1cccc(OC(=O)C(C)(C)C)c1C(=O)C2=O | 2100 | 180 |  |
| > 100000 | > 100000 | COc1cccc2c1C(=O)C1=C(OC(C)(C)CC1)C2=O | > 100000 | 28000 |  |
| 1000 | 840 | CC1(C)CCC2=C(O1)c1ccccc1C(=O)C2=O [LAPACHONE] |  | 380 | Activity (SW1573 [1]): Dose-dependent effect; Activity (HeLa [3]): Dose-dependent effect; Activity (HBL-100 [5]): Dose-dependent effect; inhibition [6]: inactive; Activity (HBL-100 [7]): Dose-dependent effect; Activity (SW1573 [8]): Dose-dependent effect; Activity (WiDr [10]): Dose-dependent effect; Activity (HeLa [12]): Dose-dependent effect; Activity (WiDr [13]): Dose-dependent effect |
| 1800 | 19000 | CC1(C)CCC2=C(O1)C(=O)c1c(O)cccc1C2=O | 14000 | 3400 |  |
| 210 | 29 | CC1(C)CCC2=C(O1)c1cccc(O)c1C(=O)C2=O | 2000 | 36 | Activity (SW1573 [1]): Dose-dependent effect; Activity (HeLa [14]): Active; Activity (HeLa [3]): Dose-dependent effect; Activity (HeLa [15]): inactive; Activity (HBL-100 [5]): Dose-dependent effect; inhibition [6]: inactive; Activity (HBL-100 [7]): Dose-dependent effect; Activity (HeLa [16]): Active; fold change (FC) (HeLa [17]): 6; Activity (SW1573 [8]): Dose-dependent effect; Activity [18]: Non-toxic; Activity (HeLa [19]): Active; Activity (WiDr [10]): Dose-dependent effect; Activity (HeLa [20]): Active; Activity (HeLa [21]): Active; Activity (HeLa [22]): inactive; Activity (HeLa [12]): Dose-dependent effect; Activity (WiDr [13]): Dose-dependent effect |
